ChEMBL document CHEMBL2384903, “Highly efficient biocompatible neuroprotectants with dual activity as antioxidants and P2Y receptor agonists” (J Med Chem, 2013)

Columns and labels:
PC-12 [1] = experiment: Antioxidant activity in rat PC12 cells assessed as inhibition of Fe2+-induced ROS production after 1 hr by DCFH-DA staining-based fluorometric analysis; assay type: functional, cell-based
How it was run: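 PC12 cells grown in DMEM, seeded 24 h. Loaded with DCFH-DA (ethanol stock diluted 100-fold in PBS) for 20 min, then probe removed. Nucleotides added at final 0.2–200 μM, and oxidation started with FeSO4 at final 0.16 μM. Fluorescence at 485/530 nm read during 1 h at 37 °C. […] Mean ± SD of two experiments.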

P2Y purinoceptor 11 = target: T1, P2Y purinoceptor 11 (Homo sapiens, UniProt Q96G91); experiment: Agonist activity at human GFP-tagged P2Y11R transfected in human 1321N1 cells assessed as induction of intracellular calcium mobilization by fluorescence assay; assay type: functional, cell-based; conditions: read-out: EC50
T1 sequence (Q96G91 whole entry): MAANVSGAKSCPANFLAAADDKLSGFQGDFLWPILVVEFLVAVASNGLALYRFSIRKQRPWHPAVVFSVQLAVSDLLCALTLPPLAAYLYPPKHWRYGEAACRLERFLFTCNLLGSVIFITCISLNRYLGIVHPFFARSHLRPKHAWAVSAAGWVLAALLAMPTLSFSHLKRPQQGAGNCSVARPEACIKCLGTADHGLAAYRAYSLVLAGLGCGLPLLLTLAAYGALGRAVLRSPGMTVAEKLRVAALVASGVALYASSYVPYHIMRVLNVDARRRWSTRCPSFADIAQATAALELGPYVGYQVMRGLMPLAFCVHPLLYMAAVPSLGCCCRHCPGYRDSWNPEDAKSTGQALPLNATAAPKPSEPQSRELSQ

P2Y purinoceptor 1 = P2Y purinoceptor 1 (Homo sapiens, UniProt P47900); experiment: Agonist activity at human GFP-tagged P2Y1R transfected in human 1321N1 cells assessed as induction of intracellular calcium mobilization by fluorescence assay; assay type: functional, cell-based
P2Y purinoceptor 1, sequence (P47900 whole entry): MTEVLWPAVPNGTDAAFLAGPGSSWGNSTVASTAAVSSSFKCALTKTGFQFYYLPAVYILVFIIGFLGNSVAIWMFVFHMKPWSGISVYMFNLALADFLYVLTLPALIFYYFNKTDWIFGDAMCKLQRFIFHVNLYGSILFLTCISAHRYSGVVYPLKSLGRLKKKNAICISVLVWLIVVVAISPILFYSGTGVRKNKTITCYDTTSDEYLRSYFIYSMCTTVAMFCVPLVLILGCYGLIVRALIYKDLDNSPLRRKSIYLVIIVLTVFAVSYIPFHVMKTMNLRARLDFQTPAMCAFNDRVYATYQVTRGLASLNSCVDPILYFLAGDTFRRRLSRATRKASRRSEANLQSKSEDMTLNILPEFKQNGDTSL

[2] = Metabolic stability in human serum assessed as compound remaining at 0.1 mg after 6 hrs by HPLC analysis; assay type: ADME, cell-free; conditions: read-out: Stability
How it was run: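 0.1 mg compound in water was mixed with human blood serum and RPMI-1640 medium (1:3 serum:medium) and incubated at 37 °C for 0−24 h. Remaining intact nucleotide was quantified from the change in its HPLC peak integration over time.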

[3] = Antioxidant activity assessed as inhibiton of Fe2+-induced Fenton reaction-mediated hydroxyl radical formation from H2O2 measured for 150 secs by ESR analysis in presence of DMPO; assay type: functional
How it was run: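 Spin-trap ESR run at room temperature, final volume 100 μL. 5–500 μM compound is combined with ammonium iron(II) sulfate (1 mM stock) and Tris pH 7.4. After 30 s mixing, DMPO (100 mM stock) and H2O2 (100 mM stock) are added, with final pH 7.2–7.4. Spectrum is recorded 150 s after H2O2 at 9.76 GHz, 6.35 mW. Mean ± SD of three experiments.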

[4] = Antioxidant activity assessed as free radical scavenging activity after 7 mins by ABTS radical cation decolorization assay; assay type: functional
How it was run: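 ABTS•+ is made from 7 mM ABTS and 2.45 mM persulfate (final), left in the dark at RT for 12–16 h, then diluted in water pH 7.4 to A734 0.80. It is mixed with compound or Trolox standard (final 0–60 μM), and A734 is read at exactly 7 min. Percent inhibition is plotted against concentration, with solvent blanks. Each run is done at least three times, in triplicate.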

PC-12 [5] = experiment: Antioxidant activity in rat PC12 cells assessed as inhibition of Fe2+-induced ROS production at 100 uM after 1 hr by DCFH-DA staining-based fluorometric analysis relative to control; assay type: functional; conditions: PC-12, 1 h
How it was run: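 PC12 cells in DMEM were seeded 24 h, loaded 20 min with diluted DCFH-DA and washed. Nucleotides were then added at 0.2−200 μM final. Oxidation was started with FeSO4 at 0.16 μM final and plates were incubated 1 h at 37 °C. DCF fluorescence was read at 485/530 nm, and percent inhibition of ROS was taken against untreated oxidized control.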

PC-12 [6] = experiment: Cytotoxicity against rat PC12 cells assessed as cell viability up to 200 uM after 48 hrs by MTT assay; assay type: cell-based; conditions: pc-12, 48 h
How it was run: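 PC12 cells were exposed to compounds at various concentrations up to 200 μM for 48 h, and viability was measured by MTT assay.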

Homo sapiens = organism: Homo sapiens; experiment: Selectivity ratio of EC50 for human GFP-tagged P2Y11R to EC50 for human GFP-tagged P2Y1R
How it was run: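 1321N1 astrocytoma cells stably expressing human P2Y1-GFP or P2Y11-GFP were loaded with 2 μM fura-2 AM plus 0.02% pluronic acid in HEPES-buffered saline pH 7.4 for 30 min at 37 °C. They were then superfused at 37 °C with graded agonist concentrations. [Ca2+]i was read as the F340/F380 ratio (510 nm emission) in GFP-positive cells, at least 40 cells per point. EC50 came from concentration–response curves, n = 3.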

[7] = Neuroprotective activity in rat primary cortical neurons assessed as decrease in FeSO4-induced oxidative stress measured cell viability after 24 hrs by MTT assay; assay type: functional, cell-based; conditions: Cerebral cortex neuron
How it was run: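 Cortical neurons came from 1-day-old rat brain, were trypsin-dissociated and plated on polyornithine. They were grown in serum-free DMEM/F12 with B-27, then Ara-C treated for 48 h. Cells were treated with 0.01−5 μM nucleotide before FeSO4 (3 μM final) for 24 h. MTT 1 mg/mL was applied for 2 h at 37 °C, formazan dissolved in DMSO, absorbance read at 550 nm. Viability was expressed relative to vehicle control, mean ± SD of three independent experiments in triplicate.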

[8] = Rattus norvegicus, PC-12, 1 h, read-out: IC50

Row | SMILES | IC50 (PC-12 [1]; [8]) [µM] | EC50 (P2Y purinoceptor 1) [µM] | remaining at 6 h [2] [%] | IC50 [3] [µM] | IC50 [4] [µM] | EC50 (P2Y purinoceptor 11) [µM] | IC50 (PC-12 [1]; pc-12) | inhibition at 100 µM (PC-12 [5]) [%] | Activity (PC-12 [6]) | Ratio EC50 (Homo sapiens) | EC50 [7] [µM]
1 | B[P@](=O)(OC[C@H]1O[C@@H](n2cnc3c(N)ncnc32)[C@H](O)[C@@H]1O)OP(=O)(O)O | 1 | 13 | – | 41 | 24 | 2.9 | – | – | – | – | –
2 | Cc1c(C)c2c(c(C)c1O)CCC(C)(C(=O)O)O2 (centres undefined) [TROLOX] | 20 | – | – | – | 18 | – | – | – | – | – | –
3 | Nc1ncnc2c1ncn2[C@@H]1O[C@H](COP(=O)(O)OP(=O)(O)OP(=O)(O)O)[C@@H](O)[C@H]1O [ADENOSINE TRIPHOSPHATE] | – | – | – | > 500 | 60 | – | Not Active | 45 | – | – | –
4 | [BH3-]P(=O)(OC[C@H]1O[C@@H](n2cnc3c(N)nc(Cl)nc32)[C@H](O)[C@@H]1O)OP(=O)([O-])C(Cl)(Cl)P(=O)([O-])[O-].[Na+].[Na+].[Na+].[Na+] (some centres undefined) | – | – | – | – | – | – | – | – | Non-toxic | – | –
5 | O=C(O)CN(CCN(CC(=O)O)CC(=O)O)CC(=O)O [EDETIC ACID] | – | – | – | 54 | – | – | – | – | – | – | –
6 | B[P@](=O)(OC[C@H]1O[C@@H](n2cnc3c(N)nc(Cl)nc32)[C@H](O)[C@@H]1O)OP(=O)(O)O | 0.2 | 0.6 | – | 120 | 39 | 1 | – | – | – | < 530 | 0.4

The next lines start with results.

Row | IC50 (PC-12 [1]; [8]) [µM] | EC50 (P2Y purinoceptor 1) [µM] | remaining at 6 h [2] [%] | IC50 [3] [µM] | IC50 [4] [µM] | SMILES | EC50 (P2Y purinoceptor 11) [µM] | IC50 (PC-12 [1]; pc-12) | inhibition at 100 µM (PC-12 [5]) [%] | Activity (PC-12 [6]) | Ratio EC50 (Homo sapiens) | EC50 [7] [µM]
7 | 21 | 0.024 | 32 | 170 | 30 | Nc1ncnc2c1ncn2[C@@H]1O[C@H](COP(=O)(O)OP(=O)(O)O)[C@@H](O)[C@H]1O [ADENOSINE DIPHOSPHATE] | 1.7 | – | – | – | – | –
8 | 0.19 | 0.95 | – | 60 | 27 | B[P@](=O)(OC[C@H]1O[C@@H](n2cnc3c(N)nc(Cl)nc32)[C@H](O)[C@@H]1O)OP(=O)(O)C(Cl)(Cl)P(=O)(O)O | 0.13 | – | – | – | – | –
9 | 29 | 0.76 | – | 75 | > 60 | Nc1ncnc2c1ncn2[C@@H]1O[C@H](COP(=O)(O)OP(=O)(O)OP(=O)(O)OP(=O)(O)OP(=O)(O)OC[C@H]2O[C@@H](n3cnc4c(N)ncnc43)[C@H](O)[C@@H]2O)[C@@H](O)[C@H]1O | – | – | – | – | – | –
10 | 2.6 | 2.5 | – | 36 | 24 | B[P@](=O)(OC[C@H]1O[C@@H](n2cnc3c(N)nc(Cl)nc32)[C@H](O)[C@@H]1O)OP(=O)(O)OP(=O)(O)O | – | – | – | – | – | –
